Data reported in ChEMBL document CHEMBL4428115, “Molecular docking studies, biological and toxicity evaluation of dihydroisoquinoline derivatives as potential anticancer agents” (Bioorg Med Chem, 2016).
Activity calls are given as the source filed them. No cut-off for these calls is given here.

Key:
[1] = tested on: HL-60; assay: Induction of apoptosis in human HL60 cells assessed as increase in late apoptotic cells at 3 ug/ml after 72 hrs by APC-Annexin V/propidium iodide staining based flow cytometry relative to control; format: functional, cell-based
Summary of the method: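 HL-60 (2 × 10^5 cells/mL, seeded 24 h before) treated 72 h at 3 µg/mL alongside a DMSO control. Cells suspended in APC-Annexin V in HEPES binding buffer pH 7.4 with 1.8 mM CaCl2, 15 min dark at rt, then PI at 0.1 mg/mL final. Flow cytometry: PI+/Annexin+ counted as late apoptotic/necrotic. Three experiments, mean ± SD, p≤0.05 versus control.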

[2] = tested on: HL60/MX2; assay: Antiproliferative activity against human HL60/MX2 cells after 72 hrs by MTT assay; format: functional, cell-based; conditions: HL60/MX2, 72 h
Summary of the method: (§1)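 Leukemia cells seeded at 1 × 10^4 per well 24 h before adding compounds (0.01–1000 µg/mL from DMSO stock), exposed 72 h. MTT (5 mg/mL stock) added for 4 h, then DMF/SDS lysis mixture; absorbance at 570 nm read after 24 h. Triplicates per experiment, 3–5 repeats; IC50 calculated per experiment, reported as mean ± SD.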

[3] = Selectivity index, ratio of IC50 for mouse BALB/3T3 cells to IC50 for human LoVo/DX cells; format: toxicity; conditions: BALB/3T3 cells versus LoVo/DX cells, read-out: Ratio IC50
[4] = Acute dermal toxicity in Wistar rat assessed as pathological changes at 2000 mg/kg topically applied to shaved dorsal skin as single dose for 24 hrs measured for 14 days; format: organism-based; conditions: in vivo, topical_or_ocular
Summary of the method: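 Wistar rats, 5 males and 5 females; single 2000 mg/kg bw dermal application to shaved dorsal skin (about 41 cm2 per male, 31 cm2 per female) for 24 h. General and detailed clinical observations daily over a 14-day observation period, then animals euthanized; treated skin examined for pathological changes.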

[5] = tested on: A549; assay: Potency index, ratio of bestatin IC50 to compound IC50 for human A549 cells; format: functional
[6] = Toxicity in Dunkin-Hartley guinea pig assessed as mild skin sensitization incidents at 1 % administered intradermally followed by 50% topical application in the sites of intradermal injection for 24 to 72 hrs followed by 50 % of compound challenge; design: species or system Cavia porcellus; conditions: in vivo
Summary of the method: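 Maximization-type test: 11 treated and 6 sham control guinea pigs. Induction was an intradermal 1% suspension in peanut oil with Freund's Complete Adjuvant, then 50% topical at the injection sites, after 10% sodium lauryl sulfate pretreatment. Challenge was 50% in peanut oil on the right flank, vehicle on the left. Skin was scored at 24, 48 and 72 h.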

[7] = Toxicity in New Zealand albino rabbit assessed as acute skin irritation/corrosion at 0.5 g topically applied to shaved skin for 4 hrs measured 1 to 72 hrs post dose; design: species or system Oryctolagus cuniculus; conditions: in vivo, topical_or_ocular
Summary of the method: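 Test item applied under a protective band for 4 h to one rabbit first, then to two more animals to confirm or exclude irritation. Treated skin scored at 1, 24, 48 and 72 h after exposure, with daily morbidity and mortality checks. Animals euthanized after the observation period.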

[8] = tested on: HL-60; assay: Antiproliferative activity against human HL60 cells after 72 hrs by MTT assay; format: functional, cell-based; conditions: HL-60, 72 h; summary of the method: as §1
[9] = Antioxidant activity assessed as ABTS free radical scavenging activity; format: functional
[10] = tested on: HL-60; assay: Decrease in cyclin E expression in human HL60 cells at 1 ug/ml after 72 hrs by Western-blot analysis; format: functional, cell-based
Summary of the method: (§2)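 HL-60 (2 × 10^5 cells/mL) treated 72 h at 1 µg/mL with DMSO control, then lysed in RIPA buffer with protease/phosphatase inhibitors. 100 µg protein resolved on 4–20% gels and transferred to nitrocellulose. Probed with rabbit primary antibody, fluorescein-linked anti-rabbit secondary, then anti-fluorescein–alkaline phosphatase with ECF substrate; fluorescence scanned. Densitometry normalized to actin, reported as fold change versus control.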

[11] = Antiproliferative activity against human HCV29T cells; format: functional, cell-based
[12] = Selectivity index, ratio of IC50 for mouse BALB/3T3 cells to IC50 for human Jurkat cells; format: toxicity; conditions: BALB/3T3 cells versus Jurkat cells, read-out: Ratio IC50
[13] = tested on: DU-145; assay: Antiproliferative activity against human DU145 cells; format: functional, cell-based
[14] = Antiproliferative activity against human LoVo/DX cells; format: functional, cell-based
[15] = Selectivity index, ratio of IC50 for mouse BALB/3T3 cells to IC50 for human MV411 cells
[16] = Selectivity index, ratio of IC50 for mouse BALB/3T3 cells to IC50 for human HCV29T cells; format: toxicity; conditions: BALB/3T3 cells versus HCV29T cells, read-out: Ratio IC50
[17] = tested on: HL-60; assay: Cell cycle arrest in human HL60 cells assessed as accumulation at G0/G1 phase at 1 to 3 ug/ml after 72 hrs by propidium iodide staining based flow cytometry; format: functional
Summary of the method: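 HL-60 seeded at 2 × 10^5 cells/mL 24 h before treatment, exposed 72 h to 1 or 3 µg/mL, with DMSO solvent and cisplatin controls. Cells fixed in 70% ethanol at −20°C, treated with RNase 8 µg/mL at 37°C for 1 h, stained 30 min with PI 50 µg/mL at 4°C. DNA content by flow cytometry; three independent experiments, mean ± SD.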

[18] = Antiproliferative activity against HLMEC after 72 hrs by SRB assay; design: species or system Homo sapiens
Summary of the method: (§3)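 Adherent cells plated at 1 × 10^4 per well 24 h before treatment, then exposed 72 h to compounds diluted from 20 mg/mL DMSO stock (0.01–1000 µg/mL). Fixed in cold 50% TCA at 4°C for 1 h, stained with 0.4% sulforhodamine B, bound dye extracted with 10 mM Tris, OD at 540 nm. Triplicates, 3–5 experiments; IC50 per experiment, mean ± SD.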

[19] = tested on: HL-60; assay: Induction of autophagy in human HL60 cells assessed as accumulation of LC3b-2 at 1 ug/ml after 72 hrs by Western-blot analysis; format: functional, cell-based; summary of the method: as §2
[20] = Acute toxicity in Balbc/cmdb mouse assessed as clinical signs at 300 mg/kg, po administered as single dose in first stage of experiment measured immediately post dose; format: organism-based; conditions: in vivo
Summary of the method: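 Acute toxic class method per OECD Guideline 423 / EU Method B.1 tris, run in three stages of three female Balbc/cmdb mice each. Fasted about 3 h, then given a single dose by metal stomach tube in DMSO at 0.5 mL/100 g bw. Stage doses were 300, 2000, then 2000 mg/kg bw. General and detailed clinical observations daily for 14 days; body weights recorded.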

[21] = tested on: HT-29; assay: Antiproliferative activity against human HT-29 cells at 290 uM; format: functional, cell-based
[22] = tested on: BALB/3T3; assay: Antiproliferative activity against mouse BALB/3T3 cells after 72 hrs by SRB assay; format: cell-based; conditions: BALB/3T3, 72 h; summary of the method: as §3
[23] = Selectivity index, ratio of IC50 for mouse BALB/3T3 cells to IC50 for human PC3 cells; format: toxicity; conditions: BALB/3T3 cells versus PC3 cells, read-out: Ratio IC50
[24] = tested on: LoVo; assay: Potency index, ratio of bestatin IC50 to compound IC50 for human LoVo cells; format: functional
[25] = tested on: A549; assay: Antiproliferative activity against human A549 cells; format: functional, cell-based
[26] = tested on: HL-60; assay: Effect on Bcl-2 expression in human HL60 cells at 1 ug/ml after 72 hrs by Western-blot analysis; format: functional, cell-based; summary of the method: as §2
[27] = tested on: HL-60; assay: Effect on Bax expression in human HL60 cells at 1 ug/ml after 72 hrs by Western-blot analysis; format: functional, cell-based; summary of the method: as §2

For `CCOC(=O)C1(C(=O)OCC)Cc2cc(OCc3ccccc3)cc(OCc3ccccc3)c2C=N1`, the Activity [1] was “Active”, the IC50 [2] was 5.1 µM and the selectivity ratio [3] was 8.8. For the same compound, the Activity [4] was “Non-Toxic”, the “Ratio IC50” value [5] was 18 and the Activity [6] was 18.2%. For the same compound, the Activity [7] was “Non-Toxic”, the IC50 [8] was 6.2 µM and the Activity [9] was “inactive”. The Activity [10] was “Active”, the IC50 [11] was 8.8 µM and the selectivity ratio [12] was 2.5. For the same compound, the IC50 [13] was 7.5 µM, the IC50 [14] was 4.1 µM and the “Ratio IC50” value [15] was 0.6. The selectivity ratio [16] was 4.1, the Activity [17] was “Active” and the IC50 [18] was 6.8 µM. For the same compound, the Activity [19] was “inactive”, the Activity [20] was “Toxic” and the “growth inhibition (GI)” value [21] was “inactive”. For the same compound, the IC50 [22] was 35.9 µM, the selectivity ratio [23] was 8.5 and the “Ratio IC50” value [24] was 212. For the same compound, the IC50 [25] was 13.1 µM, the Activity [26] was “inactive” and the Activity [27] was “inactive”.
